From PubChem
SR-BI uptake up – enhances SR-BI lipid uptake from DiI-HDL; 320,000 tested, 0.096% active; activation, % at 12.5 µM; AID 504775; CHO ldlA[mSR-BI] cells, DiI-HDL uptake fluorescence, 3 h; 100 = double the neutral-control signal;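 active = mean replicate activation of at least 60% and every replicate at or above 60%; inconclusive = mean or all-replicate condition met, but not both; inactive = mean below 60% and not all replicates reaching 60%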;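 also: 0% = median plate neutral-control signal and 100% = twice that signal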
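Material: SR-BI-overexpressing, LDLR-lacking CHO cells | Dosing: Single compound concentration, delivered by pin transfer | Probe or stimulus: Labelled HDL, 10 µg/mL | Signal: Bottom-read cell fluorescence after medium removal, ex 550/em 595 nm | Schedule: 3 h, 37 °C | Evaluation: HDL uptake via cellular fluorescence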
H9c2 TAG inh – triacylglycerol accumulation inhibition | H9c2 cells, Nile Red lipid (TAG) fluorescence; cells loaded with 200 µM oleic acid | inhibition, % at 12.5 µM | 230,000 tested, 0.66% active | AID 651582;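 active = pattern-corrected inhibition of lipid staining of at least 50% with the nuclear-stain viability signal not falling by more than 50%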;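 also: 0% = DMSO wells and 100% = triacsin C control wells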
Vif imaging – HIV Vif inhibition; AID 602346; 340,000 tested, 0.35% active; HEK293T cells, Vif self-association by quenched fluorescence, imaging, 24 h; inhibition, % at 7.49 µM; in the data active = inhibition above about 50%, passing the limit was not always enough; inconclusive = no clear call, values can overlap the other calls; inactive = below about 31%
SMARCA2 activ – activators of SMARCA2 function; MG213 cells, MMTV-luciferase reporter, dexamethasone, overnight; 370,000 tested, 1% active; activation, % at 9.1 µM; AID 652017; in the data active = activation above about 7.8%;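 also: 0% = vehicle wells and 100% = reference activator wells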
SR-BI HDL uptake – inhibitors of mouse SR-BI mediated HDL lipid uptake; Q61009; ldlA[mSR-BI] CHO cells, DiI-HDL uptake fluorescence, 3 h; inhibition, % at 12.5 µM; 320,000 tested, 0.96% active; AID 488896;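 active = mean replicate inhibition of at least 70% and a set share of replicates each scoring 70 or more; inconclusive = meets just one of the two criteria; inactive = fails both criteria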;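 also: 0% = median of neutral control wells and 100% = median of positive control wells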
Target sequence (Q61009 whole entry, looked up): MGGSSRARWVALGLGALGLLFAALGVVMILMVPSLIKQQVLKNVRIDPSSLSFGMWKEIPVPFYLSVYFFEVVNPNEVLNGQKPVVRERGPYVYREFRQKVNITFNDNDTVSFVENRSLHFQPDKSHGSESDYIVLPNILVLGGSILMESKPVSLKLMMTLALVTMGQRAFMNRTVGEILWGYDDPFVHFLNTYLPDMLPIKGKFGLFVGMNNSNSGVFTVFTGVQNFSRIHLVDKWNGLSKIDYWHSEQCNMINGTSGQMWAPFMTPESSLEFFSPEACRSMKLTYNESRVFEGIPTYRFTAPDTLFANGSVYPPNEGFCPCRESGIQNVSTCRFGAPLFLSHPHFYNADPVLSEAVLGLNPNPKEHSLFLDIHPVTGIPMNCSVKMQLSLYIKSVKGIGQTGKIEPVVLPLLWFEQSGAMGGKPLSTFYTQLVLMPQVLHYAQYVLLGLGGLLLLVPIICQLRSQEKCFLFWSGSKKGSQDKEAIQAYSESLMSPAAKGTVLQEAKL
Active calls of the source: *; ? = inconclusive; nt = no result given. Sampled rows, rich in hits. Any-hit rate of the full collection: about 2.5%.

SMILES | SR-BI uptake up | H9c2 TAG inh | Vif imaging | SMARCA2 activ | SR-BI HDL uptake
Cc1cc2c(nc1C)CCCN2S(=O)(=O)c1ccccc1 | nt | nt | nt | -9.4 | nt
Nc1nc(-c2ccccc2)c(N=Nc2ccccc2Cl)s1 | -88.3 | nt | -7.0 | -3.8 | 88.3*
Cc1cc(N/N=C/c2ccc(O)c(C)c2O)nc(-c2ccccc2O)n1 | -104.3 | nt | -6.0 | -5.2 | 104.3*
CN(C1CCCCC1)S(=O)(=O)c1ccc2c(c1)c(=O)c(C(=O)N1CCc3ccccc3C1)cn2C | -18.1 | nt | -6.6 | -0.6 | 18.1
COCCSc1ccccc1C(=O)Nc1ccc([N+](=O)[O-])cc1OC | -80.9 | -17.7 | -9.8 | -4.4 | 80.9*
C=CCN1C(=O)c2n[nH]c(COC)c2C1c1ccc(C)cc1 (stereo unspecified) | nt | nt | nt | -6.5 | nt
CCC(=NNC(=O)c1ccc2c(c1)nc(C)n2CC)c1cc(F)ccc1O | -114.5 | 16.0 | 3.3 | -3.7 | 114.5*
Cc1cccc(NC(=O)c2nc[nH]c2C(=O)NCCCCNC(=O)c2[nH]cnc2C(=O)Nc2cccc(C)c2)c1 | -0.8 | 77.6* | -2.8 | 1.1 | 7.6
COc1ccccc1OCCCC(=O)NCc1ccco1 | -2.5 | 5.2 | 59.1* | 0.6 | 2.5
S=C(NNC(=S)Nc1ccc(Cl)cc1)NNc1ccccc1 | nt | -10.5 | -0.1 | -2.7 | nt
Cc1ccc(CSc2nnc(-c3ccccc3)n2Cc2ccco2)cc1 | nt | nt | nt | -3.9 | nt
Cc1nc(N2CCOCC2)nc(N2CCC(C)CC2)c1[N+](=O)[O-] | -63.6 | 1.0 | -1.2 | -2.5 | 63.6
O=C(CN1C(=O)NC2(CCc3ccccc32)C1=O)c1c[nH]c2ccccc12 (stereo unspecified) | -2.6 | 8.3 | -12.2 | -0.1 | 2.6
COc1cccc(Cn2cc(COC(=O)NCCc3c[nH]c4ccccc34)nn2)c1 | nt | nt | nt | -1.2 | nt
Clc1cccc(-c2cc3nc4c(c(N5CCN(c6cnccn6)CC5)n3n2)CCCC4)c1 | nt | 62.4* | -4.8 | 1.9 | nt
COc1ccc(CCNC(=O)c2ccc3c(c2)S(=O)(=O)N=C2CCCCCN23)cc1OC | nt | 0.4 | nt | -1.6 | nt
CCOc1ccc(N=Nc2ccc(O)c3ncccc23)cc1 | -28.3 | nt | 6.7 | 1.9 | 28.3
NC(CCc1ccccc1)c1csc(Nc2ccc(C(=O)c3ccccc3)cc2)n1 (stereo unspecified) | nt | 16.7 | 56.8* | -4.6 | nt
COC(=O)c1cc(NC(=O)c2cc(-c3ccc(Cl)cc3)oc2C(F)(F)F)ccc1N1CCOCC1 | -68.1 | 3.2 | 2.8 | -0.7 | 68.1
COC(=O)c1cc(NC(=O)c2cc(-c3ccccc3Cl)oc2C(F)(F)F)ccc1N1CCOCC1 | -84.2 | 12.8 | 4.0 | -3.1 | 84.2*
COc1cccc(/C=C/C2=CC(C)(C)NC(=S)N2)c1 | -77.6 | nt | 3.6 | 2.3 | 77.6*
CCCCOCCCNC(=O)C[C@H]1C[C@@]2(C(=O)OC)C(=C[C@H](C3CCCC3)O[C@@H]2C)N(Cc2ccccc2)C1=O | nt | nt | nt | -7.8 | nt
CC(=O)Nc1ccc(CN(C)c2c(C)nc3ccc(C(=O)NCCCN4CCCC4=O)cn23)cc1 | nt | 6.1 | 3.2 | 0.0 | nt
O=C(N/N=C/c1cc(Cl)ccc1O)c1ccccc1Br | -78.5 | 27.2 | -0.9 | 1.1 | 78.5*
O=C(N/N=C/c1ccccn1)c1cc(-c2ccc(Cl)cc2)nc2ccccc12 | -106.8 | nt | 11.1 | 5.4 | 106.8*
SMILES | SR-BI uptake up | H9c2 TAG inh | Vif imaging | SMARCA2 activ | SR-BI HDL uptake
COc1ccc(CCNC(=O)c2ccc(CNS(=O)(=O)c3ccc(C(C)(C)C)cc3)cc2)cc1OC | -65.2 | nt | -4.0 | 0.9 | 65.2
CCCCn1nnnc1C1c2ccccc2OCC(=O)N1Cc1ccc2c(c1)OCO2 (stereo unspecified) | nt | nt | nt | -2.9 | nt
Cc1ccccc1NC(=O)C1C2CCC(O2)C1C(=O)O (stereo unspecified) | 11.7 | -4.4 | 39.4 | 1.1 | -11.7
N#Cc1nc(COc2ccc(Cl)cc2Cl)oc1N1CCN(c2ccccc2)CC1 | 117.5* | nt | 0.4 | -1.2 | -117.5
Cc1ccc(-c2cc(C(F)F)nc(NCC3CCCO3)n2)cc1 (stereo unspecified) | 223.5* | -6.2 | -8.0 | 2.2 | -223.5
CC(=O)c1cccc(Nc2nc(-c3ccccc3)cs2)c1 | -75.0 | 5.6 | -0.4 | 4.9 | 75.0*
CCOc1ccccc1NCc1cc(=O)oc2cc(C)c(O)cc12 | -73.6 | nt | 3.0 | -2.9 | 73.6*
Cc1c(NC(=O)C(C)OC(=O)c2sc3ccccc3c2Cl)c(=O)n(-c2ccccc2)n1C (stereo unspecified) | -23.0 | 7.2 | 107.8* | -1.6 | 23.0
O=C(O)c1cccc(NC(=S)NC(=O)c2cccc(OCc3ccccc3)c2)c1 | 68.1* | nt | -4.4 | 2.2 | -68.1
CC(C)CN1CC(=O)N2C(c3ccccc3)c3[nH]c4ccccc4c3C[C@H]2C1=O (stereo partly specified) | -78.4 | nt | -0.3 | -0.8 | 78.4*
O=S(=O)(c1ccccc1)c1ncc(C(F)(F)F)cc1Cl | 2.1 | 46.2 | 1.4 | -4.7 | -2.1
CCc1ccc(/C=N/NC(=O)c2cc(-c3ccccc3OC)nc3ccccc23)s1 | nt | 8.6 | -3.1 | -2.4 | nt
Cn1c2ccccc2c(=O)c2ccc(NCc3ccc4c(c3)OCO4)cc21 | 1.4 | -3.4 | nt | 0.8 | -1.4
COc1ccc(CCNC(=O)c2ccc(CNS(=O)(=O)c3cccc(Cl)c3)cc2)cc1OC | -80.8 | nt | -3.5 | -3.4 | 80.8*
COc1ccc(CN2C[C@@]3(O)CC[C@@H](O)[C@@H](OC)[C@@H]3[C@@](C)(O)[C@@H]2CC=C(C)C)cc1 | nt | nt | nt | -2.5 | nt
Cc1ccc(S(=O)(=O)c2nc(S(=O)(=O)c3ccccc3)sc2N2CCN(C)CC2)cc1 | 18.5 | nt | -1.0 | -0.4 | -18.6
CCNc1ccc(C(=O)OCC)cc1NC(=O)c1cccc(N(C)C)c1 | -85.5 | nt | 4.4 | 0.7 | 85.6*
O=C(N/N=C/c1ccco1)c1cnccn1 | 15.1 | nt | 0.8 | 8.0* | -15.1
CC(C)(C)c1cc(C(=O)N/N=C/c2cc3c(cc2Br)OCO3)n[nH]1 | -76.7 | nt | 1.8 | 3.0 | 76.7*
COc1cccc(C(=O)N[C@H](C(=O)N2CCC[C@H]2C(=O)NCCc2ccccc2Cl)C2CCCCC2)c1 | nt | nt | nt | -2.1 | nt
COCc1[nH]nc2c1C(c1cccc(C(F)(F)F)c1)NC2=O (stereo unspecified) | nt | nt | nt | -4.1 | nt
COc1ccc(OCc2nnc(SCC(=O)Nc3cccc(Cl)c3)o2)cc1 | 12.5 | nt | 51.4* | 0.9 | -12.5
COC(=O)C1=C(C)N(Cc2cccc(C(F)(F)F)c2)C(=NCc2ccc(OC)cc2)NC1c1cccc(C(F)(F)F)c1 (stereo unspecified) | nt | nt | nt | -1.5 | nt
O=C(N/N=C/c1cc(Cl)ccc1O)c1cccnc1 | -70.0 | nt | 5.3 | -1.3 | 70.0*
CCOC(=O)c1sc(NC(=O)c2ccco2)nc1-c1ccccc1 | nt | -11.7 | nt | 7.9* | nt
CC(C)(C)SCCNC(=O)c1ccc(Cl)c([N+](=O)[O-])c1 | 79.1* | nt | 2.4 | -0.6 | -79.1
